The results in this text go back to ChEMBL document CHEMBL1142735, “Discovery of a new series of centrally active tricyclic isoxazoles combining serotonin (5-HT) reuptake inhibition with alpha2-adrenoceptor blocking activity” (J Med Chem, 2005).

Assay [1] concerns the target Sodium-dependent serotonin transporter (Homo sapiens, UniProt P31645). As to the kind of experiment: Binding affinity for serotonin transporter. The gist of the method: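 Human platelet membranes (50 µg protein) in 50 mM Tris-HCl pH 7.4 with 120 mM NaCl and 5 mM KCl. Competition against [3H]paroxetine (0.5 nM), 60 min at 25 °C. Nonspecific binding defined with imipramine (1 µM). Filtration over 0.1% PEI-presoaked GF/B, washed with incubation buffer. Sigmoidal fit of specific binding; Ki via Cheng-Prusoff.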

Assay [2] addresses T1, Alpha-2C adrenergic receptor (Homo sapiens, UniProt P18825).
T1 sequence (P18825 whole entry): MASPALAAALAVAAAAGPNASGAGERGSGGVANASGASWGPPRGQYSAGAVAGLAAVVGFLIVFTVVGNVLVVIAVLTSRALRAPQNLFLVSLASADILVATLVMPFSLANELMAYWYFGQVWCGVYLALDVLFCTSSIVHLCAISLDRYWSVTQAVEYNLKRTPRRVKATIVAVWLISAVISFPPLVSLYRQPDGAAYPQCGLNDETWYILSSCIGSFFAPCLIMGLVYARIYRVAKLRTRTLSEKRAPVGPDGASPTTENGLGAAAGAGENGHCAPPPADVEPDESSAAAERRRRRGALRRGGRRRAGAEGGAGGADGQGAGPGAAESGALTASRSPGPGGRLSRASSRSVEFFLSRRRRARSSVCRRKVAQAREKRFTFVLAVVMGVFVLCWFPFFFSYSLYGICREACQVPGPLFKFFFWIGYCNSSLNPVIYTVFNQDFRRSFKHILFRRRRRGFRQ
As to the kind of experiment: Binding affinity for alpha-2C adrenergic receptor. The gist of the method: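 Human alpha2C receptor stably expressed in CHO cell membranes (5-10 µg protein) in 25 mM glycylglycine, pH 7.6. Competition against [3H]rauwolscine (1 nM), 30 min at 25 °C. Nonspecific binding defined with spiroxatrine (1 µM). Rapid filtration over GF/B, washed with ice-cold 50 mM Tris-HCl pH 8.0, scintillation counting. Sigmoidal curves fitted; Ki by Cheng-Prusoff.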

Chain of Sodium-dependent serotonin transporter (P31645 whole entry): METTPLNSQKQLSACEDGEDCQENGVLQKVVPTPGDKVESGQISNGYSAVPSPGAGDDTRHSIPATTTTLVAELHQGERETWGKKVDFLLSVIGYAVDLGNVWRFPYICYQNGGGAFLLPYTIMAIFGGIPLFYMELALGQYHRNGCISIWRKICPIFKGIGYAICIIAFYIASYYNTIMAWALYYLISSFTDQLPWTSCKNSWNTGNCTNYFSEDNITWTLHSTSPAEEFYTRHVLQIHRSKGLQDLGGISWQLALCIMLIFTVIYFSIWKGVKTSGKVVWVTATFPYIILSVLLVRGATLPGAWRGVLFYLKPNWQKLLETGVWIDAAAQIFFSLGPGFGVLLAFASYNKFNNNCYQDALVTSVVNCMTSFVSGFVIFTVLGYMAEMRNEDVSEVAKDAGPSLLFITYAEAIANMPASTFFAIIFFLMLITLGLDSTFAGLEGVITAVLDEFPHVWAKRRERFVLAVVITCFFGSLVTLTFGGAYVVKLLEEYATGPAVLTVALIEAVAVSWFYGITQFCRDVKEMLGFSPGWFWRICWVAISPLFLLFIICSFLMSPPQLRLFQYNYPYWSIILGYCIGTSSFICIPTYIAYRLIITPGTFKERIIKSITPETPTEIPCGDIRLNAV

In general, Ki refers to a measure of affinity in units of concentration, obtained from inhibition or displacement. For the compound `C/C(=C\c1ccccc1)CN1CCN(C[C@@H]2ON=C3c4ccc(OC(=O)c5ccncc5)cc4OC[C@H]32)CC1`, the Ki was 13 nM in assay [1] and 0.5 nM in assay [2].
The like results for `CC(=O)Oc1ccc2c(c1)OC[C@@H]1C2=NO[C@H]1CN1CCN(C/C(C)=C/c2ccccc2)CC1` were, in that order, 7.7 nM and 0.2 nM.
On to `C=CC(=O)Oc1ccc2c(c1)OC[C@@H]1C2=NO[C@H]1CN1CCN(C/C(C)=C/c2ccccc2)CC1`, for which the figures for the inhibition constant Ki in assay [1] and in assay [2] were 41 nM and 0.5 nM, respectively.
The like results for `C/C(=C\c1ccccc1)CN1CCN(C[C@@H]2ON=C3c4ccc(OC(=O)C(C)(C)C)cc4OC[C@H]32)CC1` were, in that order, 12 nM and 1.6 nM.
With `COc1cc2c(cc1OC)C1=NO[C@@H](CN3CCN(Cc4ccc5ccccc5c4)CC3)[C@@H]1CN2`, the Ki was 1.5 nM in assay [1] and 12 nM in assay [2].
On the same counts, the results for `CCOC(=O)N1C[C@@H]2C(=NO[C@H]2CN2CCN(C/C=C/c3ccccc3)CC2)c2ccccc21` are 2.6 nM and 9.8 nM.
On the same counts, the results for `C/C(=C\c1ccccc1)CN1CCN(C[C@@H]2ON=C3c4ccc(OC(=O)C5CC5)cc4OC[C@H]32)CC1` are 26 nM and 0.3 nM.
On the same counts, the results for `COCC(=O)Oc1ccc2c(c1)OC[C@@H]1C2=NO[C@H]1CN1CCN(C/C(C)=C/c2ccccc2)CC1` are 5.7 nM and 0.2 nM.
As to `COc1ccc2c(c1)C=C[C@@H]1C2=NO[C@H]1CN1CCN(Cc2ccc3ccccc3c2)CC1`, the Ki worked out at 1.4 nM in assay [1] and 6.3 nM in assay [2].
On the same counts, the results for `CC(=O)N1C[C@@H]2C(=NO[C@H]2CN2CCN(CCC/C=C/c3ccccc3)CC2)c2ccccc21` are 61 nM and 11 nM.
As to `COc1cc2c(cc1OC)C1=NO[C@@H](CN3CCN(Cc4ccc5ncccc5c4)CC3)[C@@H]1CN2`, the results for the Ki in assay [1] and in assay [2] were 22 nM and above 1000 nM, respectively.
Take `C(=C\c1ccccc1)/CN1CCN(C[C@@H]2ON=C3c4ccccc4OC[C@H]32)CC1`: the affinity in assay [2] corresponds to a Ki of 1.7 nM. In other words, the single-digit nanomolar range.
On to `C/C(=C\c1ccccc1)CN1CCN(C[C@@H]2ON=C3c4ccc(OC5CCCC5)cc4OC[C@H]32)CC1`, for which the inhibitory constant (Ki) in assay [1] stood at 56 nM; in assay [2], 0.5 nM.
Take `COc1cc2c(cc1OC)C1=NO[C@@H](CN3CCN(C/C=C/c4ccccc4)CC3)[C@@H]1CN2`: the results for the Ki in assay [1] and in assay [2] were 9.7 nM and 5.4 nM, respectively.
As to `C1=C[C@@H]2C(=NO[C@H]2CN2CCN(C/C=C/c3ccccc3)CC2)c2ccccc21`, the figures for the Ki in assay [1] and in assay [2] were 106 nM and 112 nM, respectively.
Consider `CCOCCOCCOc1ccc2c(c1)OC[C@@H]1C2=NO[C@H]1CN1CCN(C/C(C)=C/c2ccccc2)CC1`, for which the figures for the Ki in assay [1] and in assay [2] were 17 nM and 0.2 nM, respectively.
Take `C/C(=C\c1ccccc1)CN1CCN(C[C@@H]2ON=C3c4ccc(OCCN(C)C)cc4OC[C@H]32)CC1`: the affinity in assay [1], expressed as Ki, was 3.5 nM.
For `COc1ccc2c(c1)OC[C@@H]1C2=NO[C@H]1CN1CCN(C/C(C)=C/c2ccccc2)CC1`, the Ki in assay [2] came to 0.2 nM.
Turning to `COc1cc2c(cc1OC)N(C)C[C@@H]1C2=NO[C@H]1CN1CCN(CCCC(C)=Cc2ccccc2)CC1`, the Ki was found to be 104 nM in assay [1] and 4 nM in assay [2].
On the same counts, the results for `COc1cc2c(cc1OC)C1=NO[C@@H](CN3CCN(CCOc4ccc(F)cc4)CC3)[C@@H]1CN2` are 154 nM and 1.6 nM.
For the compound `C/C(=C\c1ccccc1)CN1CCN(C[C@@H]2ON=C3c4ccc(O)cc4OC[C@H]32)CC1`, the Ki in assay [1] stood at 3.6 nM.
On to `COc1cc2c(cc1OC)C1=NO[C@@H](CN3CCN(C/C(C)=C/c4ccccc4)CC3)[C@@H]1CN2`, for which the Ki amounted to 8.9 nM in assay [1] and 0.1 nM in assay [2].
On the same counts, the results for `CCNC(=O)N1C[C@@H]2C(=NO[C@H]2CN2CCN(C/C=C/c3ccccc3)CC2)c2ccccc21` are 23 nM and 2.7 nM.
The like results for `c1ccc2c(c1)NC[C@@H]1C2=NO[C@H]1CN1CCN(Cc2ccc3ccccc3c2)CC1` were, in that order, 0.5 nM and 9.6 nM.
The like results for `COCCOc1ccc2c(c1)OC[C@@H]1C2=NO[C@H]1CN1CCN(C/C(C)=C/c2ccccc2)CC1` were, in that order, 4.5 nM and 0.03 nM.
Regarding `C(=C\c1ccccc1)/CN1CCN(C[C@@H]2ON=C3c4ccccc4NC[C@H]32)CC1`, the results for the Ki in assay [1] and in assay [2] were 84 nM and 15 nM, respectively.
On the same counts, the results for `CN1C[C@@H]2C(=NO[C@H]2CN2CCN(C/C=C/c3ccccc3)CC2)c2ccccc21` are 16 nM and 4.5 nM.
The like results for `COc1cc2c(cc1OC)C1=NO[C@@H](CN3CCN(Cc4ccc(Cl)cc4)CC3)[C@@H]1CN2` were, in that order, 151 nM and 23 nM.
The like results for `COc1ccc2c(c1)C=C[C@@H]1C2=NO[C@H]1CN1CCN(C/C=C/c2ccccc2)CC1` were, in that order, 7.3 nM and 3.9 nM.
